ChEMBL document CHEMBL1135535, “Discovery and optimization of a series of carbazole ureas as NPY5 antagonists for the treatment of obesity” (J Med Chem, 2002)

How the values were obtained:
[1] = target: T1, Neuropeptide Y receptor type 5 (Homo sapiens, UniProt Q15761); test: Binding affinity to the human Neuropeptide Y receptor Y5 (NPY5)
T1 sequence (Q15761 whole entry): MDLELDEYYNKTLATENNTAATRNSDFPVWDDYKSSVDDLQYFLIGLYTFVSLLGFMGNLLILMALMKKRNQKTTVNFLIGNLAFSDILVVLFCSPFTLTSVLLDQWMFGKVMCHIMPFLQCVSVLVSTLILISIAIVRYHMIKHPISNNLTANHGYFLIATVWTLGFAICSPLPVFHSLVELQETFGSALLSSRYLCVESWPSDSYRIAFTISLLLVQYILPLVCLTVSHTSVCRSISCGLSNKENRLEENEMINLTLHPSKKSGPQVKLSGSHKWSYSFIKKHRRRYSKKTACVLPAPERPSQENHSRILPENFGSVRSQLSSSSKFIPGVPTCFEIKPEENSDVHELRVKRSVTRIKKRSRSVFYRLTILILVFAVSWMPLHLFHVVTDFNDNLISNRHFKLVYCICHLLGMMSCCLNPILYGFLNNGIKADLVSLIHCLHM
Method in brief: (§1)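 Membranes from Hi5 insect cells infected 48 h with baculovirus carrying rat or human NPY-5 receptor, prepared by sonication in hypotonic Tris/EDTA/sucrose buffer and harvested on a 41% sucrose cushion. 0.01 µCi [125I]PYY incubated with membranes and compound in HEPES buffer (CaCl2, MgCl2, 0.5% BSA, pH 7.4) for 2 h at room temperature. Filtered onto PEI-treated GF/C plates, then scintillation counted.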

Salmonella typhimurium [2] = test: Mutagenicity (Ames activity) for Salmonella Typhimurium TA98 in the presence of rat liver S9 mix, at 33 ug/plate conc.; type: functional, Salmonella enterica subsp. enterica serovar Typhimurium
Method in brief: (§2)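 Ames plate incorporation assay with S. typhimurium TA98 and TA100, run as described by Maron and Ames. Metabolic activation used S9 mix from livers of Aroclor 1254-treated Sprague–Dawley rats with an NADPH-generating cofactor system. Test substance given at 3.3–100 µg/plate. Read-out was revertant colonies per plate against a solvent control.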

Salmonella typhimurium [3] = test: Ames activity in TA 98+S9, expressed as maximum fold increase in mutation frequency; type: functional, Salmonella enterica subsp. enterica serovar Typhimurium
Method in brief: (§3)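 Salmonella typhimurium TA98 plate incorporation assay with S9 mix. The S9 is the postmitochondrial fraction of livers from Aroclor 1254-treated Sprague–Dawley rats, supplemented with cofactors for NADPH generation. Tested across 6–2000 μg/plate. The value is the maximum increase in mutation frequency relative to background across that dose range.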

Salmonella typhimurium [4] = test: Mutagenicity (Ames activity) for Salmonella Typhimurium TA100 in the presence of rat liver S9 mix, at 100 ug/plate conc.; type: functional, Salmonella enterica subsp. enterica serovar Typhimurium; method in brief: as §2
Salmonella typhimurium [5] = test: Mutagenicity (Ames activity) for Salmonella Typhimurium TA100 in the presence of rat liver S9 mix, at 10 ug/plate conc.; type: functional, Salmonella enterica subsp. enterica serovar Typhimurium; method in brief: as §2
Salmonella typhimurium [6] = test: Mutagenicity (Ames activity) for Salmonella Typhimurium TA100 in the presence of rat liver S9 mix, at 33 ug/plate conc.; type: functional, Salmonella enterica subsp. enterica serovar Typhimurium; method in brief: as §2
Salmonella typhimurium [7] = test: Mutagenicity (Ames activity) for Salmonella Typhimurium TA98 in the presence of rat liver S9 mix, at 10 ug/plate conc.; type: functional, Salmonella enterica subsp. enterica serovar Typhimurium; method in brief: as §2
Salmonella typhimurium [8] = test: Mutagenicity (Ames activity) for Salmonella Typhimurium TA98 in the presence of rat liver S9 mix, at 3.3 ug/plate conc.; type: functional, Salmonella enterica subsp. enterica serovar Typhimurium; method in brief: as §2
Salmonella typhimurium [9] = test: Mutagenicity (Ames activity) for Salmonella Typhimurium TA98 in the presence of rat liver S9 mix, at 100 ug/plate conc.; type: functional, Salmonella enterica subsp. enterica serovar Typhimurium; method in brief: as §2
Salmonella typhimurium [10] = test: Mutagenicity (Ames activity) for Salmonella Typhimurium TA100 in the presence of rat liver S9 mix, at 3.3 ug/plate conc.; type: functional, Salmonella enterica subsp. enterica serovar Typhimurium; method in brief: as §2
Salmonella typhimurium [11] = test: Ames activity in TA 98+S9, expressed as maximum fold increase in mutation frequency; NI means no increase; type: functional, organism-based; details: Salmonella enterica subsp. enterica serovar Typhimurium; method in brief: as §3
[12] = Half life in rat was reported; type: ADME, organism-based; details: in vivo
Method in brief: (§4)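 Rats received a DMA:PEG:H2O 1:1:1 solution, iv at 10 µmol/kg and po at 30 µmol/kg. Half-life, Vss, clearance, Cmax, Tmax and oral bioavailability were derived from plasma levels.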

[13] = Bioavailability in rat; type: ADME, organism-based; details: in vivo, read-out: Bioavailabiility; method in brief: as §4
[14] = target: T1, Neuropeptide Y receptor type 5; test: In vitro human Neuropeptide Y receptor Y5 functional antagonism (reporter gene assay)
[15] = Compound was evaluated for functional antagonism of NPY activity in cellular Ca flux
[16] = target: T2, Neuropeptide Y receptor type 5 (Rattus norvegicus, UniProt Q63634); test: Binding affinity against rat Neuropeptide Y receptor Y5; method in brief: as §1
T2 sequence (Q63634 whole entry): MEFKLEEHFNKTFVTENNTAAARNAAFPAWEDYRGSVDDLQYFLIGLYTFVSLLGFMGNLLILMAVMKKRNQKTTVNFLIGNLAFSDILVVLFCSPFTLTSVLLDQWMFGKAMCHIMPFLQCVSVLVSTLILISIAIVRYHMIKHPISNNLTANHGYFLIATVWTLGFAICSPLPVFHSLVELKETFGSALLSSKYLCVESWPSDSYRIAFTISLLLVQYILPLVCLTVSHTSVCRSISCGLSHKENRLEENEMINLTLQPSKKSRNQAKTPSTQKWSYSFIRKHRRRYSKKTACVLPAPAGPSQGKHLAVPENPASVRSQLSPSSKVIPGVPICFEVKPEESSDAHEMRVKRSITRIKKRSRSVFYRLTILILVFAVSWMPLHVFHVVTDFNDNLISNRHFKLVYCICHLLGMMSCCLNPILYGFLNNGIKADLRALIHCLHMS

With CCn1c2ccccc2c2cc(C(=O)NCCc3ccncc3)ccc21 the IC50 [1] was 700 nM.
For CN(C)S(=O)(=O)n1c2ccccc2c2cc(NC(=O)N3CCOCC3)ccc21, the IC50 [1] was 350 nM.
For CCn1c2ccccc2c2cc(N)ccc21, the “Revertant colonies per plate” value (Salmonella typhimurium [2]) was 1227, the Mutation frequency (Salmonella typhimurium [3]) was 43 and the “Revertant colonies per plate” value (Salmonella typhimurium [4]) was 483. For the same molecule, the “Revertant colonies per plate” value (Salmonella typhimurium [5]) was 358, the “Revertant colonies per plate” value (Salmonella typhimurium [6]) was 466 and the “Revertant colonies per plate” value (Salmonella typhimurium [7]) was 1416. For the same molecule, the “Revertant colonies per plate” value (Salmonella typhimurium [8]) was 623, the “Revertant colonies per plate” value (Salmonella typhimurium [9]) was 897 and the “Revertant colonies per plate” value (Salmonella typhimurium [10]) was 192.
Molecule CCn1c2ccccc2c2cc(CC(=O)NCc3ccncc3)ccc21 has an IC50 [1] of 2250 nM.
For CC(C)c1c(N)ccc2c1c1ccccc1n2C(C)C, the NI (Salmonella typhimurium [11]) was “no increase”.
CC(C)(C)Cn1c2ccccc2c2cc(NC(=O)N3CCOCC3)ccc21 gave an IC50 [1] of 78 nM.
In the case of CCOc1c(NC(=O)N2CCOCC2)ccc2c1c1ccccc1n2C(C)C, the IC50 [1] is reported as 270 nM.
With Cc1cc2c(cc1N)c1ccccc1n2C(C)C the Mutation frequency (Salmonella typhimurium [3]) was 3.
CS(=O)(=O)n1c2ccccc2c2cc(NC(=O)CCc3ccncc3)ccc21 gave an IC50 [1] of 1 nM.
CS(=O)(=O)n1c2ccccc2c2cc(N)ccc21 showed a Max fold increase (Salmonella typhimurium [3]) of 35.
Work on Cc1cccc2c3cc(N)ccc3n(C(C)C)c12 yielded a Mutation frequency (Salmonella typhimurium [3]) of 6.
With Cn1c2ccccc2c2cc(NC(=O)CCc3ccncc3)ccc21 the IC50 [1] was 33 nM.
In the case of Cc1cc2c(c(C)c1NC(=O)N1CCOCC1)c1ccccc1n2C(C)C, the IC50 [1] is reported as 390 nM.
With Cc1cccc2c3cc(NC(=O)N4CCOCC4)ccc3n(C(C)C)c12 the IC50 [1] was 2 nM.
Molecule Cc1c(NC(=O)N2CCOCC2)cc(C)c2c1c1ccccc1n2C(C)C has an IC50 [1] of 710 nM.
CCn1c2ccccc2c2cccc(NC(=O)CCc3ccncc3)c21 showed an IC50 [1] of 440 nM.
With O=C(CCc1ccncc1)Nc1ccc2[nH]c3ccccc3c2c1 the IC50 [1] was 230 nM.
Work on CCn1c2ccccc2c2cc(NC(=O)CCc3ccncc3)ccc21 yielded a half-life [12] of 15 min, a bioavailability [13] of 1% and an IC50 [14] of 11 nM. The IC50 [1] was 2 nM, the IC50 [15] was 2 nM and the IC50 [16] was 7 nM.
With Cc1cc2c(c(C)c1N)c1ccccc1n2C(C)C the NI (Salmonella typhimurium [11]) was “no increase”.
For CC(C)n1c2ccccc2c2c(F)c(NC(=O)N3CCOCC3)c(F)cc21, the IC50 [1] was 12 nM.
CCn1c2ccccc2c2ccc(NC(=O)CCc3ccncc3)cc21 showed an IC50 [1] of 800 nM.
For CC(C)n1c2ccccc2c2cc(NC(=O)N3CCOCC3)ccc21, the IC50 [1] was 2 nM.
O=C(CCc1ccncc1)Nc1ccc(C(=O)c2ccccc2)cc1 gave an IC50 [1] of 300 nM.
